# Like-named read-outs stand apart in the source and are kept apart here.
# Experiments:
# Sprague-Dawley (SD) rats [1] = test: 5-day maximum tolerated dose; format: in vivo, rat
# Summary of the method: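 Thirty Sprague-Dawley rats, 60–65 days old (276–300 g), viral-antibody free, formed 5 groups of 3 males and 3 females. They received 2% carboxymethylcellulose vehicle or test compound suspended in it at 50, 100, 500 or 1000 mg/kg/day by oral gavage once daily for 5 days. Mortality, body weight and food intake were monitored. Terminal hematology, clinical chemistry and necropsy followed, with control and high-dose organs sectioned. Two-tailed Student's t-test, p<0.05.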
# Sprague-Dawley (SD) rats [2] = test: 28-day toxicology evaluation within long-term PK study, oral gavage once daily; format: in vivo, rat; settings: 100 mg/kg/day oral
# Summary of the method: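 Male and female Sprague-Dawley rats, 6–8 weeks old (250–350 g), 3+3 per group, received 2% carboxymethylcellulose vehicle or test compound suspended in it at 100 mg/kg/day by oral gavage for 28 days. Adverse events, body weight and daily food intake were tracked. Terminal hematology and serum biochemistry, gross necropsy, and histopathology of heart, lungs, liver, kidney, spleen and colon followed. Two-tailed Student's t-test versus vehicle, p<0.05.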
# Long-term = format: in vivo, rat; settings: 100 mg/kg/day oral, day 28
# Summary of the method: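 Sprague-Dawley rats (3 males and 3 females) were dosed with test compound by oral gavage at 100 mg/kg/day for 28 days, suspended in 2% carboxymethylcellulose. On day 28 the animals were anesthetized and blood was sampled from 5 min to 24 h after dosing. Compound was quantified by LC/MS/MS, and Cmax and Tmax were taken from the mean (n=6) concentration-time profile.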
# [3] = Single dose pharmacokinetic study, oral gavage, blood by LC/MS/MS; format: in vivo, rat
# Summary of the method: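 Two groups of 6 Sprague-Dawley rats (3 males and 3 females each), 6–8 weeks old, received a single oral gavage of test compound at 500 or 1000 mg/kg, suspended in 2% carboxymethylcellulose. Blood was drawn at 5, 10, 15, 30, 45 min and 1, 2, 4, 6, 24 h. Compound was measured by LC/MS/MS, and t1/2, Tmax and Cmax were derived from mean (n=6) profiles.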
# [4] = 500 mg/kg oral and 20 mg/kg i.v., blood at 2 and 6 hours; cited from earlier work
# [5] = system: LPS-induced experimental periodontal disease; settings: rats, oral, 28 days, doses 0, 1, 5, 10 and 30 mg/kg; cited from earlier work
# [6] = oral dose of 2g/kg; cited from earlier work
# [7] = humans, cited from earlier work
# [8] = 50-1000 mg/kg/day oral, 5 days, both sexes
# [9] = 28-Day PK Study, compared to placebo-treated controls
smiles,measurement,setting,value
O=C(/C=C/c1ccc(O)cc1)C(C(=O)/C=C/c1ccc(O)cc1)C(=O)Nc1ccccc1 [CMC2.24],Daily food consumption and adverse events,Sprague-Dawley (SD) rats [1]; [8],no difference
same,Mean body weight vs placebo treated controls,Sprague-Dawley (SD) rats [1]; [8],did not show significant differences
same,Highest dose found safe (MTD not demonstrated),"Sprague-Dawley (SD) rats [1]; oral, one week of treatment",≥ 1000 mg/kg
same,Adverse events,Sprague-Dawley (SD) rats [2]; 28 days,no adverse events were reported
same,Mean body weight vs placebo treated controls,"Sprague-Dawley (SD) rats [2]; 28 days, both sexes",no significant differences
same,Hematological & Serological parameters,Sprague-Dawley (SD) rats [2]; [9],No change observed
same,"Histology of organs (Heart, Lungs, Spleen, Liver, Kidney, Colon)",Sprague-Dawley (SD) rats [2]; [9],Normal Histology Observed
same,Peak blood concentration (Cmax),Long-term,0.2 ng/mL
same,Tmax,Long-term,4 h
same,Serum half-life,[3]; oral administration,10 h
same,Cmax in blood,[3]; single oral dose 500 mg/kg,8 ng/mL
same,Tmax,[3]; single oral dose 500 mg/kg,0.75 h
same,Cmax in blood,[3]; single oral dose 1000 mg/kg,6.7 ng/mL
same,Tmax,[3]; single oral dose 1000 mg/kg,0.75 h
same,Bioavailability based on blood analysis,[4],poor bioavailability
same,Minimum effective dose to inhibit inflammation and alveolar bone resorption,[5],1 mg/kg/day
"COc1cc(C=CC(=O)CC(=O)C=Cc2ccc(O)c(OC)c2)ccc1O [curcumin, 1,7-bis-(4-hydroxy-3-methoxyphenyl)-1,6-heptadiene-3,5-dione]",Cmax,[6],1350 ± 230 ng/mL
same,Time of Cmax,[6],0.75 h
same,Cmax in serum,[7]; oral dose of 10 g/kg,50.5 ng/mL
same,Time of Cmax,[7]; oral dose of 10 g/kg,4 h
same,Cmax in serum,[7]; oral dose of 12 g/kg,57.6 ng/mL
same,Time of Cmax,[7]; oral dose of 12 g/kg,2 h
